Source: PubChem
NPY-Y2 antag = NPY-Y2 receptor antagonists, primary screen, cell-based. NPY-Y2 expressing cells, antagonist mode. AID 793, 2007. Neuropeptide Y receptor type 2 (Homo sapiens), P49146. inhibition, % at 2.7 µM. 0.99% of 140,000 active; in the data active = inhibition above about 17%;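 also: 0% = vehicle with agonist challenge and 100% = reference antagonist with challenge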
NPY2 pot ag = NPY-Y2 potentiators or agonists, primary screen, cell-based | Neuropeptide Y receptor type 2 (Homo sapiens), P49146 | cells expressing NPY-Y2, potentiator/agonist read-out | activation, % at 3.6 µM | 0.45% of 220,000 active; in the data active = activation above about 27%;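 also: cells stimulated with NPY near EC25 plus isoproterenol at EC100; 0% = vehicle plus submaximal agonist and 100% = vehicle plus saturating agonist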
S1P4 antagonist = S1P4 receptor antagonists, primary screen, cell-based | inhibition, % at 4.98 µM | 0.26% of 220,000 active | Sphingosine 1-phosphate receptor 4 (Homo sapiens), O95977 | S1P4-expressing cells, antagonist mode, reporter read-out; in the data active = inhibition above about 29%;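 also: 0% = wells stimulated with agonist and 100% = vehicle wells without agonist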
NPY-Y1 antag = NPY-Y1 receptor antagonists, primary screen, cell-based. Neuropeptide Y receptor type 1 (Homo sapiens), P25929. HEK293-CNG Y1 cells, membrane potential fluorescence; NPY at EC95, then isoproterenol. inhibition, % at 3.6 µM. 1% of 200,000 active;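 active = inhibition above the campaign mean inhibition of all tested compounds plus 3 SD, cut at about 20% in these data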;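 also: 0% = DMSO wells given NPY plus isoproterenol and 100% = isoproterenol alone without NPY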
Target sequence (P25929 whole entry, looked up): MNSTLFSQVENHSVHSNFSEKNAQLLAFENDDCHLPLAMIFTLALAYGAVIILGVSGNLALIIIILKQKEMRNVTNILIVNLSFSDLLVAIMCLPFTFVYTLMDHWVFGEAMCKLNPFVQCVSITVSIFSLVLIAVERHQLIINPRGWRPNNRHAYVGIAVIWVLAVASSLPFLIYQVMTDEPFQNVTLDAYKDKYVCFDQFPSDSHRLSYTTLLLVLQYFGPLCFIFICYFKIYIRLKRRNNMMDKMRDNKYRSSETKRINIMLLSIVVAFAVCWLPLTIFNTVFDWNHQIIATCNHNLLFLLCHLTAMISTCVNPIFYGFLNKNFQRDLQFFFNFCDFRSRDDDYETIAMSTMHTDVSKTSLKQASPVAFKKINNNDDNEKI
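Material: HEK293 Y1/CNG channel cell line | Also added: NPY (25 nM), isoproterenol (1 µM), Ro 20-1724 (25 µM) | Compound: One concentration, 3.6 µM, in 0.4% DMSO | Schedule: 3 h dye uptake, 1 h room-temperature compound, 45 min post-isoproterenol | Signal: Membrane-potential fluorescent dye readout | Read-out: % inhibition of NPY effect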
NPY1 pot ag = NPY-Y1 receptor potentiators or agonists, primary screen, cell-based; NPY-Y1 expressing cells, potentiator/agonist activation; 0.37% of 220,000 active; Neuropeptide Y receptor type 1 (Homo sapiens), P25929; activation, % at 3.6 µM; in the data active = activation above about 33%, passing the limit was not always enough;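 also: cells stimulated with NPY at EC10 then isoproterenol at EC100; 0% = low agonist plus stimulus and 100% = saturating agonist plus stimulus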
S1P4 agonist = S1P4 receptor agonists, primary screen, cell-based; S1P4-expressing cell line, agonist reporter assay; Sphingosine 1-phosphate receptor 4 (Homo sapiens), O95977; activation, % at 4.98 µM; AID 1509, 2009; 0.35% of 220,000 active; in the data active = activation above about 11%;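 also: 0% = DMSO vehicle and 100% = reference agonist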
S1P4 antag cf = S1P4 receptor antagonists, human, confirmation, cell-based; shares compounds with S1P4 antagonist; inhibition, % at 4.98 µM; S1P4-expressing cell line, antagonist mode, reporter read-out; AID 1524, 2009; 71% of 520 active; in the data active = inhibition above about 30%
S1P1 antagonist = S1P1 receptor antagonists, human, counter-screen for S1P4 antagonist project, cell-based; 37% of 520 active; inhibition, % at 4.98 µM; shares compounds with S1P4 antagonist; cell-based S1P1 antagonist counterscreen, inhibition; AID 1564, 2009; in the data active = inhibition above about 40%;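 also: receptor stimulated with S1P near its EC80; 0% = agonist stimulated wells and 100% = vehicle only wells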
Active calls of the source: *; . = not tested or not shown. Hits are enriched below; roughly 2.4% of the tested compounds scored in any of these assays.

SMILES	NPY-Y2 antag	NPY2 pot ag	S1P4 antagonist	NPY-Y1 antag	NPY1 pot ag	S1P4 agonist	S1P4 antag cf	S1P1 antagonist
COc1ccc(N=Nc2n(C)c3ccccc3[n+]2C)cc1	.	-6	30*	.	6	-1	0	35
CCN(CC)c1ccc(/C=N/Nc2nc3ccccc3[nH]2)cc1	1	28	37*	-3	18	0	110*	81*
COc1cccc(NC(=O)c2ccccc2-c2nc(-c3ccc(Cl)cc3)no2)c1	3	-27	12	14	-38	0	.	.
COc1cc(SC)ccc1C(=O)Nc1ccc(C)cc1C	4	-25	34*	12	-28	-2	55*	15
Cc1cc(O)ccc1N/C=C1\CCCC1=O	3	3	-19	5	1	3	.	.
Cc1cc2oc(C(=O)Nc3c(C)n(C)n(-c4ccccc4)c3=O)c(C)c2cc1C	3	5	30*	0	-15	0	61*	48*
CCCN(CCC)S(=O)(=O)c1ccc(Cl)c([N+](=O)[O-])c1	.	77*	52*	-13	77*	-2	100*	21
CC(NC(=O)Cn1ncc(Cl)c(Cl)c1=O)C12CC3CC(CC(C3)C1)C2 (configuration not stated)	2	72*	51*	-16	82*	-2	-19	-11
Cc1ccc2nc(NC(=O)COC(=O)c3ccco3)sc2c1	2	13	1	-5	-7	-1	.	.
CN1c2ccccc2Oc2nnc(N3CCN(Cc4ccccc4)CC3)cc21	.	-5	33*	2	-19	2	25	15
CS(=O)(=O)c1ncc(Cl)c(C(=O)Nc2ccc(N3CCOCC3)cc2)n1	2	-2	31*	-1	7	-3	98*	81*
COC(=O)c1ccccc1NC(=O)COC(=O)c1cccnc1	2	12	-7	3	0	3	.	.
COc1ccccc1C(c1nnnn1C(C)(C)C)N1CCCCCC1 (configuration not stated)	13	-3	32*	1	2	-5	1	-19
c1ccc2c(c1)OCC(c1csc3ncnc(N4CCOCC4)c13)O2 (configuration not stated)	8	-19	-9	2	-13	0	.	.
O=C(NCCc1ccc(Cl)cc1)C1CCN(S(=O)(=O)c2ccc(-n3cnnn3)cc2)CC1	-5	8	12	-1	0	2	.	.
CCN(CC)C(=O)CN(c1cccc(Br)c1)S(C)(=O)=O	.	4	30*	0	3	1	2	-34
OC1(c2ccc(Br)cc2)CN(c2ccccc2)C2=[N+]1CCS2 (configuration not stated)	.	16	30*	3	8	0	8	2
COc1cccc(CN2CCN(C(=O)c3cccc4ccccc34)CC2)c1OC	0	-7	-7	3	9	0	.	.
Cc1ccc2[nH]cc(C(=O)CCl)c2c1	0	0	-5	-6	9	-1	.	.
O=c1c(Br)c(N2CCCC2)cnn1-c1ccccc1	1	6	-8	0	-10	-2	.	.
COc1cc(/C=N/n2cnnc2)ccc1OCc1ccccc1	3	-2	-9	5	-15	0	.	.
O=C(CCn1cnc2ccccc21)N/N=C/C=C/c1ccccc1	.	-14	30*	.	3	0	-7	0
OC1CCN(Cc2cccc(Oc3ccccc3)c2)CC1	2	5	-8	-2	1	0	.	.
O=C(CSCCO)Nc1cccc(C(F)(F)F)c1	-1	10	36*	6	2	1	4	3
O=c1c(Br)c(Br)cnn1-c1ccccc1	.	13	112*	-3	26	-3	121*	48*
